Data on 10 compounds can be found in ChEMBL document CHEMBL1130025, “Dihydro(alkylthio)(naphthylmethyl)oxopyrimidines: novel non-nucleoside reverse transcriptase inhibitors of the S-DABO series” (J Med Chem, 1997).

Test [1] deals with C8166. The test is described as follows: Ability to inhibit HIV-2 multiplication in acutely infected C8166 cells. The class given is functional, cell-based. Conditions: Homo sapiens. Summed up:
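C8166 cells (1×10^4 per well) in RPMI 1640 with 10% FCS were infected with 1000 CCID50 of HIV-2 ROD, alongside serial compound dilutions from DMSO stock. After 5 days at 37 °C, viable cells were counted by MTT. EC50 is the dose giving 50% protection from virus-induced cytopathicity. Data are means of three experiments.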

Test [2] concerns H9. As to the kind of experiment: Ability to inhibit HIV-1 multiplication in chronically infected H9/IIIB cells. The class given is functional, cell-based. As to conditions: Homo sapiens. Summed up:
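Value taken as compound dose lowering infectious HIV-1 titer by 1 log in chronically infected H9/IIIB cells. Titer was read in C8166 cells by limiting dilution (1:2, 4 replica wells per dilution), with light-microscope scoring of cytopathicity after 4 days, expressed as CCID50/mL. Data are means of three separate experiments.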

Test [3] deals with MT4. The test is described as follows: Dose required to reduce the viability of mock-infected cells by 50%. The class given is functional. Conditions: Homo sapiens. Summed up:
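Mock-infected MT-4 cells (1×10^4 per well) were exposed to compound dilutions in parallel with the antiviral assay. After 4 days at 37 °C, viability was measured by MTT. CC50 is the dose reducing viable cell number by 50%.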

Test [4] has as its system MT4. As to the kind of experiment: (§1) Inhibitory activity against resistant HIV-1 strain MC639r was determined. The class given is functional, cell-based. Conditions: Homo sapiens.
Test [5] deals with MT4. The test is described as follows: (§2) Inhibitory activity against resistant HIV-1 strain NevR was determined. The class given is functional, cell-based. As to conditions: Homo sapiens.
The target of test [6] is Human immunodeficiency virus type 1 reverse transcriptase (Human immunodeficiency virus 1, UniProt Q72547). The test is described as follows: Compound concentration required to inhibit the HIV-1 recombinant Reverse transcriptase (rRT) activity by 50%.
Test [7] concerns Human immunodeficiency virus type 1. As to the kind of experiment: Selectivity index is the ratio of CC50 to EC50. As to conditions: Human immunodeficiency virus 1.
In test [8] the test system is MT4. The test is described as follows: Dose required to achieve 50% protection of MT-4 cells from the HIV-1 induced cytopathogenicity in HIV-1 infected MT-4 cells. Conditions: Homo sapiens. In general terms: Damage to the host cells serves as the signal in cytopathic effect assays.
In test [9] the test system is MT4. The test is described as follows: Inhibitory activity against resistant HIV-1 strain Nevr was determined. The class given is functional, cell-based. As to conditions: Homo sapiens.
Test [10] relates to MT4. The test is described as §1. The class given is functional, Homo sapiens.
In test [11] the test system is MT4. The description is as §2. The class given is functional, Homo sapiens.
For test [12], the system named is MT4. The test is described as follows: Inhibitor activity against resistant HIV-1 strain MC639r was determined. The class given is functional, cell-based. Conditions: Homo sapiens.

Bounds are passed on as bounds.

Take `Oc1cc(Cc2ccc3ccccc3c2)nc(SC2CCCCC2)n1`: the EC50 in [1] is more than 100 µM; in test [2], more than 100 µM; in test [4], 20 µM; in test [5], more than 100 µM; in [8] it was 1.7 µM. The compound also displayed a CC50 in test [3] of more than 300 µM. Further, the concentration for half-maximal inhibition (IC50) in test [6] is 33.1 µM. For the same compound, in test [7], the Ratio was more than 128.
For `Oc1cc(Cc2cccc3ccccc23)nc(SC2CCCC2)n1`, the EC50 in test [1] was more than 100 µM; in test [2] it was more than 100 µM; in test [5] it was more than 100 µM; in test [9], more than 100 µM; in [8], 2 µM. In test [3], this compound returned a CC50 of more than 300 µM. In addition, the Ratio in test [7] is more than 150.
`CCC(C)Sc1nc(O)c(C)c(Cc2cccc3ccccc23)n1` (stereo unspecified): the EC50 in [1] was more than 100 µM; in test [2] it was more than 100 µM; in test [4], 6 µM; in [5] it was more than 100 µM; in test [8], 1 µM. Also, the 50% cytotoxic concentration (CC50) in test [3] was more than 300 µM. In addition, the Ratio in [7] was more than 300.
Turning to `CCC(C)Sc1nc(O)c(C)c(Cc2ccc3ccccc3c2)n1` (stereo unspecified), the concentration for a half-maximal effect (EC50) in test [1] is more than 100 µM; in test [2] it was more than 100 µM; in test [4], 17.8 µM; in test [5], more than 100 µM; in test [8], 1.7 µM. Further, in test [3], it took 80 µM to reach half-maximal cytotoxicity (CC50). Moreover, the Ratio in test [7] came out at 47.
For the compound `CCC(C)Sc1nc(O)cc(Cc2ccc3ccccc3c2)n1` (stereo unspecified), the EC50 in test [1] was more than 100 µM; in test [2] it was more than 100 µM; in test [4], 4.1 µM; in test [5], more than 100 µM; in test [8], 2.8 µM. The compound further gave a cytotoxic concentration (CC50) in [3] of 40 µM. Further, the half-inhibitory concentration (IC50) in [6] was determined as 7.4 µM. Moreover, in test [7], the Ratio turned out to be 14.
Take `Cc1cn([C@H]2C[C@H](N=[N+]=[N-])[C@@H](CO)O2)c(=O)[nH]c1=O` [ZIDOVUDINE]: the EC50 in test [1] was 0.015 µM; in [2], more than 20 µM. In [3], this compound had a CC50 of more than 80 µM. Moreover, the EIC50 in test [10] came out at 0.003 µM; in test [11] it was 0.013 µM.
For the compound `Cc1cccc(Cc2nc(SC3CCCCC3)nc(O)c2C)c1`, the EC50 in test [1], in [2], in test [4] and in [5] was more than 100 µM in each case. In test [3], the CC50 is more than 300 µM. For the same compound, the IC50 in test [6] stood at 0.9 µM. In addition, in [7], the Ratio was more than 500.
Regarding `Cc1c(O)nc(SC2CCCC2)nc1Cc1cccc2ccccc12`, the EC50 in [1] is more than 100 µM; in test [2] it was more than 100 µM; in test [4] it was 16.2 µM; in test [5], more than 100 µM; in test [8], 6 µM. For the same compound, the CC50 in [3] is more than 300 µM. Further, in [7], the Ratio was more than 50.
As for `CCC(C)Sc1nc(O)c(C)c(COc2ccccc2)n1` (stereo unspecified), the EC50 in test [1] was more than 100 µM; in test [2], more than 100 µM; in test [12], more than 100 µM; in test [5], more than 100 µM; in [8] it was 8.9 µM. Besides, in test [3], it took 60 µM to reach half-maximal cytotoxicity (CC50). Moreover, the Ratio in [7] amounted to 7.
As to `CCC(C)Sc1nc(O)cc(Cc2cccc3ccccc23)n1` (stereo unspecified), the EC50 in [1] is more than 100 µM; in test [2] it was more than 100 µM; in test [4] it was 2.1 µM; in test [5], more than 100 µM; in test [8], 0.33 µM. The compound also came in with a half-maximal cytotoxic concentration (CC50) in [3] of more than 300 µM. Also, in test [6], the IC50 came to 8.1 µM. For the same compound, the Ratio in [7] was more than 909.

As a reminder, the EC50 is the concentration needed to bring the measured effect to its halfway point. High values mean a need for much substance, low ones an effect from little substance. One may read the CC50 as the concentration that lowers cell viability or growth by half. A word on the IC50: it is the concentration that inhibits the measured activity by half.
